Results taken from ChEMBL document CHEMBL1649165, “Activity profile in vitro of micafungin against Spanish clinical isolates of common and emerging species of yeasts and molds” (2009).
*1 amine or outer side, *2 acyl side, *3 side chain or, on linkers, in order; H or OH if unused. Where a SMILES comes first, the peptide text is derived from it. Bridges are numbered along the chain shown (N, C = ends). [ ]: non-standard residue; d: D form. The star is where a group is joined. pTerphenylCO(4''-OnC5H11) = CCCCCOc1ccc(-c2ccc(-c3ccc(C(=O)*)cc3)cc2)cc1; Orn(4R-OH,5R-OH) = O=C([C@H](C[C@@H](O)[C@@H](O)N[*:3])N[*:1])[*:2]; hTyr(3S-OH,4S-OH) = N[C@H](C(=O)O)[C@H](O)[C@@H](O)c1ccc(O)cc1; Pro(3S-OH,4S-Me) = C[C@H]1CN[C@H](C(=O)O)[C@H]1O; Hyp = O=C(O)[C@@H]1C[C@@H](O)CN1

What was measured:
Type in all cases: functional
Diutina rugosa = assay: Antimicrobial activity against Candida rugosa by broth microdilution method
Procedure, shortened: (§1)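 Clinical isolates from human patients, tested by broth microdilution using the AFST-EUCAST reference procedure for fermentative yeasts. The MIC was read per that reference method.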

Nakaseomyces glabratus = assay: Antimicrobial activity against Candida glabrata by broth microdilution method; procedure, shortened: as §1
Paecilomyces variotii = assay: Antimicrobial activity against Paecilomyces variotii by broth microdilution method
Procedure, shortened: (§2)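 Filamentous fungus clinical isolates tested by the AFST-EUCAST reference broth microdilution method for moulds. For echinocandins, the endpoint was the minimum effective concentration: the lowest drug concentration giving aberrant hyphal growth, read with an inverted microscope.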

[1] = system: Meyerozyma guilliermondii; assay: Antimicrobial activity against Candida guilliermondii by broth microdilution method; procedure, shortened: as §1
Aspergillus niger = assay: Antimicrobial activity against Aspergillus niger by broth microdilution method
Procedure, shortened: (§3)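 Clinical mould isolates, tested by broth microdilution using the AFST-EUCAST reference method for filamentous fungi. For echinocandins, the endpoint was the minimum effective concentration: the lowest drug concentration giving aberrant hyphal growth, read with an inverted microscope.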

Aspergillus flavus = assay: Antimicrobial activity against Aspergillus flavus by broth microdilution method; procedure, shortened: as §3
Penicillium = assay: Antimicrobial activity against Penicillium spp. by broth microdilution method; procedure, shortened: as §2
Papiliotrema laurentii = assay: Antimicrobial activity against Cryptococcus laurentii by broth microdilution method
Procedure, shortened: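 Clinical isolates of nonfermentative yeasts, tested by broth microdilution following EUCAST recommendations. The only change from that method was a minor modification to improve growth.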

Rhizopus arrhizus = assay: Antimicrobial activity against Rhizopus oryzae by broth microdilution method; procedure, shortened: as §2
[Candida] intermedia = Antimicrobial activity against Candida intermedia by broth microdilution method; settings: Sungouiella intermedia; procedure, shortened: as §1
Lomentospora prolificans = assay: Antimicrobial activity against Scedosporium prolificans by broth microdilution method; procedure, shortened: as §2
Trichosporon ovoides = assay: Antimicrobial activity against Trichosporon ovoides by broth microdilution method
Procedure, shortened: (§4)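 Nonfermentative yeast clinical isolates (Rhodotorula, Trichosporon) tested by broth microdilution. The EUCAST yeast recommendations were followed strictly, with one minor modification to improve growth. MIC was read as the endpoint.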

Alternaria alternata = assay: Antimicrobial activity against Alternaria alternata by broth microdilution method; procedure, shortened: as §3
[Candida] inconspicua = Antimicrobial activity against Candida inconspicua by broth microdilution method; settings: Pichia inconspicua; procedure, shortened: as §1
Trichoderma = assay: Antimicrobial activity against Trichoderma spp. by broth microdilution method; procedure, shortened: as §2
Trichosporon dermatis = assay: Antimicrobial activity against Trichosporon dermatis by broth microdilution method; settings: Cutaneotrichosporon dermatis; procedure, shortened: as §4
Aspergillus ochraceus = assay: Antimicrobial activity against Aspergillus ochraceus by broth microdilution method; procedure, shortened: as §3
Candida parapsilosis = assay: Antimicrobial activity against Candida parapsilosis by broth microdilution method; settings: Lodderomyces parapsilosis; procedure, shortened: as §1
Rhodotorula mucilaginosa = assay: Antimicrobial activity against Rhodotorula mucilaginosa by broth microdilution method; procedure, shortened: as §4
Aspergillus sydowii = assay: Antimicrobial activity against Aspergillus sydowii by broth microdilution method; procedure, shortened: as §3
Magnusiomyces capitatus = assay: Antimicrobial activity against Dipodascus capitatus by broth microdilution method
Aspergillus fumigatus = assay: Antimicrobial activity against Aspergillus fumigatus by broth microdilution method; procedure, shortened: as §3
Fusarium proliferatum = assay: Antimicrobial activity against Fusarium proliferatum by broth microdilution method; procedure, shortened: as §3
Hortaea werneckii = assay: Antimicrobial activity against Hortaea werneckii by broth microdilution method
Wickerhamomyces anomalus = assay: Antimicrobial activity against Candida pelliculosa by broth microdilution method; settings: Hansenula anomala; procedure, shortened: as §1
Torulaspora delbrueckii = assay: Antimicrobial activity against Candida coliculosa by broth microdilution method; procedure, shortened: as §1
Geotrichum candidum = assay: Antimicrobial activity against Galactomyces geotrichum by broth microdilution method
Fusarium verticillioides = assay: Antimicrobial activity against Fusarium verticillioides by broth microdilution method; procedure, shortened: as §2
Aureobasidium pullulans = assay: Antimicrobial activity against Aureobasidium pullulans by broth microdilution method
Aspergillus nidulans = assay: Antimicrobial activity against Aspergillus nidulans by broth microdilution method; procedure, shortened: as §3
Rhodotorula glutinis = assay: Antimicrobial activity against Rhodotorula glutinis by broth microdilution method; procedure, shortened: as §4
Fusarium equiseti = assay: Antimicrobial activity against Fusarium equiseti by broth microdilution method; procedure, shortened: as §3
[2] = Antimicrobial activity against Rhizopus microsporus by broth microdilution method; procedure, shortened: as §2
Aspergillus glaucus = assay: Antimicrobial activity against Aspergillus glaucus by broth microdilution method; procedure, shortened: as §3
Aspergillus sclerotiorum = assay: Antimicrobial activity against Aspergillus sclerotiorum by broth microdilution method; procedure, shortened: as §3
Aspergillus terreus = assay: Antimicrobial activity against Aspergillus terreus by broth microdilution method; procedure, shortened: as §3
Fusarium oxysporum = assay: Antimicrobial activity against Fusarium oxysporum by broth microdilution method; procedure, shortened: as §3
Lewia infectoria = assay: Antimicrobial activity against Alternaria infectoria by broth microdilution method; procedure, shortened: as §3
Fusarium reticulatum = assay: Antimicrobial activity against Fusarium reticulatum by broth microdilution method; procedure, shortened: as §2
Kluyveromyces marxianus = assay: Antimicrobial activity against Candida kefyr by broth microdilution method; procedure, shortened: as §1
Yarrowia lipolytica = assay: Antimicrobial activity against Yarrowia lipolytica by broth microdilution method

CCCCCOc1ccc(-c2ccc(-c3ccc(C(=O)N[C@H]4C[C@@H](O)[C@@H](O)NC(=O)[C@@H]5[C@@H](O)[C@@H](C)CN5C(=O)[C@H]([C@@H](C)O)NC(=O)[C@H]([C@H](O)[C@@H](O)c5ccc(O)cc5)NC(=O)[C@@H]5C[C@@H](O)CN5C(=O)[C@H]([C@@H](C)O)NC4=O)cc3)cc2)cc1 [ANIDULAFUNGIN] ({pTerphenylCO(4''-OnC5H11)}-[Orn(4R-OH,5R-OH)]T[Hyp][hTyr(3S-OH,4S-OH)]T[Pro(3S-OH,4S-Me)]; lactam 1-C)
1 µg/mL: MIC50 [1] | MIC50 (Candida parapsilosis)
0.03 µg/mL: MIC50 (Nakaseomyces glabratus) | MIC90 (Nakaseomyces glabratus) | MIC50 (Paecilomyces variotii) | MIC90 (Paecilomyces variotii) | MIC50 (Aspergillus niger) | MIC90 (Aspergillus niger) | MIC50 (Penicillium) | MIC90 (Penicillium) | MIC50 (Aspergillus sydowii) | MIC90 (Aspergillus sydowii) | MIC50 (Aspergillus fumigatus) | MIC90 (Aspergillus fumigatus) | MIC50 (Hortaea werneckii) | MIC50 (Aureobasidium pullulans) | MIC50 (Aspergillus nidulans) | MIC50 (Aspergillus terreus) | MIC90 (Aspergillus terreus) | MIC50 (Kluyveromyces marxianus) | MIC90 (Kluyveromyces marxianus)
8 µg/mL: MIC90 [1]
0.06 µg/mL: MIC50 (Diutina rugosa) | MIC50 ([Candida] intermedia) | MIC50 (Alternaria alternata) | MIC50 ([Candida] inconspicua) | MIC50 (Aspergillus ochraceus) | MIC90 (Hortaea werneckii) | MIC50 (Wickerhamomyces anomalus) | MIC50 (Torulaspora delbrueckii) | MIC90 (Aureobasidium pullulans) | MIC50 (Aspergillus glaucus) | MIC50 (Aspergillus sclerotiorum) | MIC50 (Yarrowia lipolytica)
> 16 µg/mL: MIC50 (Aspergillus flavus) | MIC90 (Aspergillus flavus) | MIC50 (Papiliotrema laurentii) | MIC90 (Papiliotrema laurentii) | MIC50 (Rhizopus arrhizus) | MIC90 (Rhizopus arrhizus) | MIC90 (Lomentospora prolificans) | MIC50 (Trichosporon ovoides) | MIC90 (Trichosporon ovoides) | MIC90 (Alternaria alternata) | MIC50 (Trichoderma) | MIC90 (Trichoderma) | MIC50 (Trichosporon dermatis) | MIC90 (Trichosporon dermatis) | MIC50 (Rhodotorula mucilaginosa) | MIC90 (Rhodotorula mucilaginosa) | MIC50 (Fusarium proliferatum) | MIC90 (Fusarium proliferatum) | MIC50 (Geotrichum candidum) | MIC90 (Geotrichum candidum) | MIC50 (Fusarium verticillioides) | MIC90 (Fusarium verticillioides) | MIC50 (Rhodotorula glutinis) | MIC90 (Rhodotorula glutinis) | MIC50 (Fusarium equiseti) | MIC90 (Fusarium equiseti) | MIC50 [2] | MIC90 [2] | MIC50 (Fusarium oxysporum) | MIC90 (Fusarium oxysporum) | MIC90 (Lewia infectoria) | MIC50 (Fusarium reticulatum) | MIC90 (Fusarium reticulatum)
4 µg/mL: MIC50 (Lomentospora prolificans) | MIC90 (Magnusiomyces capitatus)
0.12 µg/mL: MIC90 (Yarrowia lipolytica)
2 µg/mL: MIC90 (Candida parapsilosis) | MIC50 (Magnusiomyces capitatus) | MIC50 (Lewia infectoria)
0.25 µg/mL: MIC90 (Diutina rugosa) | MIC90 ([Candida] intermedia) | MIC90 ([Candida] inconspicua) | MIC90 (Aspergillus ochraceus) | MIC90 (Wickerhamomyces anomalus) | MIC90 (Torulaspora delbrueckii) | MIC90 (Aspergillus nidulans) | MIC90 (Aspergillus glaucus) | MIC90 (Aspergillus sclerotiorum)

CC[C@@H]([C@H](C)O)n1ncn(-c2ccc(N3CCN(c4ccc(OC[C@@H]5CO[C@@](Cn6cncn6)(c6ccc(F)cc6F)C5)cc4)CC3)cc2)c1=O [POSACONAZOLE]
4 µg/mL: MIC90 (Penicillium) | MIC50 (Trichoderma) | MIC50 (Fusarium equiseti) | MIC50 [2] | MIC50 (Fusarium oxysporum) | MIC50 (Fusarium reticulatum)
0.5 µg/mL: MIC90 (Aspergillus niger) | MIC90 (Aspergillus sydowii) | MIC50 (Magnusiomyces capitatus) | MIC90 (Magnusiomyces capitatus) | MIC50 (Geotrichum candidum) | MIC90 (Geotrichum candidum) | MIC50 (Lewia infectoria)
0.03 µg/mL: MIC50 (Diutina rugosa) | MIC50 (Paecilomyces variotii) | MIC50 ([Candida] intermedia) | MIC50 ([Candida] inconspicua) | MIC90 (Candida parapsilosis) | MIC50 (Wickerhamomyces anomalus) | MIC50 (Torulaspora delbrueckii) | MIC50 (Kluyveromyces marxianus)
0.06 µg/mL: MIC50 (Aspergillus fumigatus) | MIC50 (Hortaea werneckii) | MIC50 (Aureobasidium pullulans) | MIC50 (Aspergillus nidulans) | MIC50 (Aspergillus terreus) | MIC90 (Kluyveromyces marxianus)
0.25 µg/mL: MIC50 (Nakaseomyces glabratus) | MIC90 (Paecilomyces variotii) | MIC50 (Aspergillus niger) | MIC90 (Aspergillus flavus) | MIC50 (Penicillium) | MIC50 (Papiliotrema laurentii) | MIC50 (Trichosporon ovoides) | MIC50 (Trichosporon dermatis) | MIC50 (Aspergillus sydowii) | MIC90 (Aspergillus fumigatus) | MIC90 (Aspergillus nidulans) | MIC50 (Rhodotorula glutinis) | MIC50 (Yarrowia lipolytica)
0.12 µg/mL: MIC50 [1] | MIC50 (Aspergillus flavus) | MIC50 (Aspergillus ochraceus) | MIC50 (Aspergillus glaucus) | MIC50 (Aspergillus sclerotiorum) | MIC90 (Aspergillus terreus)
2 µg/mL: MIC50 (Rhizopus arrhizus) | MIC50 (Rhodotorula mucilaginosa) | MIC50 (Fusarium verticillioides) | MIC90 (Yarrowia lipolytica)
0.02 µg/mL: MIC50 (Candida parapsilosis)
> 8 µg/mL: MIC90 (Diutina rugosa) | MIC90 [1] | MIC90 (Papiliotrema laurentii) | MIC90 (Rhizopus arrhizus) | MIC90 ([Candida] intermedia) | MIC50 (Lomentospora prolificans) | MIC90 (Lomentospora prolificans) | MIC90 (Trichosporon ovoides) | MIC90 (Alternaria alternata) | MIC90 ([Candida] inconspicua) | MIC90 (Trichoderma) | MIC90 (Trichosporon dermatis) | MIC90 (Aspergillus ochraceus) | MIC90 (Rhodotorula mucilaginosa) | MIC50 (Fusarium proliferatum) | MIC90 (Fusarium proliferatum) | MIC90 (Hortaea werneckii) | MIC90 (Wickerhamomyces anomalus) | MIC90 (Torulaspora delbrueckii) | MIC90 (Fusarium verticillioides) | MIC90 (Aureobasidium pullulans) | MIC90 (Rhodotorula glutinis) | MIC90 (Fusarium equiseti) | MIC90 [2] | MIC90 (Aspergillus glaucus) | MIC90 (Aspergillus sclerotiorum) | MIC90 (Fusarium oxysporum) | MIC90 (Lewia infectoria) | MIC90 (Fusarium reticulatum)
1 µg/mL: MIC90 (Nakaseomyces glabratus) | MIC50 (Alternaria alternata)
